Assay results taken from ChEMBL document CHEMBL3091364, “Benzyloxybenzylammonium chlorides: Simple amine salts that display anticonvulsant activity” (Bioorg Med Chem, 2013).
The source made the active and inactive calls. The calls are words filed in the database; no cut-off is given here.

Columns and labels:
[1] = molecular target: T1, Alpha-1D adrenergic receptor (Homo sapiens) (UniProt P25100); test: Inhibition of adrenergic alpha-1D receptor (unknown origin) at 10 uM relative to control
T1 sequence (whole entry): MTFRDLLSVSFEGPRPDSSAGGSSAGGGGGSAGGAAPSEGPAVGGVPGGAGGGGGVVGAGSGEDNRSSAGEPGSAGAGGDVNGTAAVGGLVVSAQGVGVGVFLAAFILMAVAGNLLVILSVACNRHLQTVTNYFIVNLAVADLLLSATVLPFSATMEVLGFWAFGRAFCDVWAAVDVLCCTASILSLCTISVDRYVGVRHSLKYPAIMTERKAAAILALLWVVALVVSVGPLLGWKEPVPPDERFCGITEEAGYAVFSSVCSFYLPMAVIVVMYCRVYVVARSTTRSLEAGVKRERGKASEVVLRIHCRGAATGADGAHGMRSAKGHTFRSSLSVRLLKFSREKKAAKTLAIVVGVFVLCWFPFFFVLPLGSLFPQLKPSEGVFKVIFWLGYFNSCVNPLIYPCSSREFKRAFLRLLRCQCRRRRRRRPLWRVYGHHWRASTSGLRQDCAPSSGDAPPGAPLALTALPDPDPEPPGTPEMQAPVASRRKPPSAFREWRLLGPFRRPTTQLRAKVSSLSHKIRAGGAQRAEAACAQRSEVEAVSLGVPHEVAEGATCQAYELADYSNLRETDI

[2] = tested on: Rattus norvegicus; test: Anticonvulsant activity in ip dosed albino Sprague-Dawley rat assessed as protection against maximal electroshock-induced seizures measured at 0.25 to 4 hrs; assay type: functional
In short: (§1)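 Screened under the NINDS ASP in male albino Carworth Farms No. 1 mice (ip) or male albino Sprague-Dawley rats (ip or po), using MES, 6 Hz (32 mA) and subcutaneous pentylenetetrazol seizure tests. Initial qualitative tests used preset doses (e.g., 30, 50, 100 mg/kg). ED50 values with 95% confidence intervals came from dose–response data collected at the time of peak effect.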

[3] = molecular target: 5-hydroxytryptamine receptor 1E (Homo sapiens) (UniProt P28566); test: Inhibition of 5-HT1E receptor (unknown origin) at 10 uM relative to control
Chain of 5-hydroxytryptamine receptor 1E (Homo sapiens) (P28566 whole entry): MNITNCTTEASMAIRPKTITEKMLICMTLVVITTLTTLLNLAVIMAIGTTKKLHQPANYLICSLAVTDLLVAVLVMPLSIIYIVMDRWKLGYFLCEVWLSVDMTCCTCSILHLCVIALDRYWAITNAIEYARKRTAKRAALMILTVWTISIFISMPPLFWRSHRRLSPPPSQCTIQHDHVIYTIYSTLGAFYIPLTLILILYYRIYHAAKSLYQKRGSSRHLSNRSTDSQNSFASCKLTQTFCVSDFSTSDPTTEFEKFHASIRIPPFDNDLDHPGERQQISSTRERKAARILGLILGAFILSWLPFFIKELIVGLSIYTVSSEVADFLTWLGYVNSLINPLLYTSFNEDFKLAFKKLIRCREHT

[4] = Toxicity in ip dosed albino CF-1 mouse assessed as neurological impairment measured at 0.25 to 4 hrs by rotorod test; assay type: organism-based; details: in vivo
In short: (§2)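 Male albino Carworth Farms No. 1 mice dosed intraperitoneally under the NINDS Anticonvulsant Screening Program; neurological impairment scored by rotorod test. Qualitative screens used preset doses (e.g., 30, 100 mg/kg); where activity was sufficient, dose–response curves were run at time of peak effect to give TD50 in mg/kg with 95% confidence intervals.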

[5] = tested on: Mus musculus; test: Anticonvulsant activity in ip dosed albino CF-1 mouse assessed as protection against maximal electroshock-induced seizures measured at 0.25 hrs; assay type: functional; details: albino CF-1, ip; in short: as §1
[6] = molecular target: T2, 5-hydroxytryptamine receptor 3A (Homo sapiens) (UniProt P46098); test: Inhibition of 5-HT3 receptor (unknown origin) at 10 uM relative to control
T2 sequence (whole entry): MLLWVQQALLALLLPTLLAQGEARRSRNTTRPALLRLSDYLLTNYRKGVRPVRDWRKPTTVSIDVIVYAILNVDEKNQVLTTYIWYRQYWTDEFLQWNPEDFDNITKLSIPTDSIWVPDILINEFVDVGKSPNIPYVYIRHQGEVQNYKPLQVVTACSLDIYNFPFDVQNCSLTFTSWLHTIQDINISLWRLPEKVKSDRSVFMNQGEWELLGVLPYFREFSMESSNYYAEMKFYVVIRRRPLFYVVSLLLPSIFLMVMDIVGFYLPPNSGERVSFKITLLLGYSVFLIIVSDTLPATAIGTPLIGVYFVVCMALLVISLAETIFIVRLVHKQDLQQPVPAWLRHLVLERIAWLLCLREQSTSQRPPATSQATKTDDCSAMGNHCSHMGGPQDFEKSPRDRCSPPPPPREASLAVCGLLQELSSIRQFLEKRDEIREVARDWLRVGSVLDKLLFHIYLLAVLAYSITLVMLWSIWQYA

[7] = tested on: Mus musculus; test: Anticonvulsant activity in ip dosed albino CF-1 mouse assessed as protection against 6 Hz psychomotor seizure measured at 2 hrs; assay type: functional; details: albino CF-1, ip; in short: as §1
[8] = molecular target: 5-hydroxytryptamine receptor 1B (Homo sapiens) (UniProt P28222); test: Inhibition of 5-HT1B receptor (unknown origin) at 10 uM relative to control
Chain of 5-hydroxytryptamine receptor 1B (Homo sapiens) (P28222 whole entry): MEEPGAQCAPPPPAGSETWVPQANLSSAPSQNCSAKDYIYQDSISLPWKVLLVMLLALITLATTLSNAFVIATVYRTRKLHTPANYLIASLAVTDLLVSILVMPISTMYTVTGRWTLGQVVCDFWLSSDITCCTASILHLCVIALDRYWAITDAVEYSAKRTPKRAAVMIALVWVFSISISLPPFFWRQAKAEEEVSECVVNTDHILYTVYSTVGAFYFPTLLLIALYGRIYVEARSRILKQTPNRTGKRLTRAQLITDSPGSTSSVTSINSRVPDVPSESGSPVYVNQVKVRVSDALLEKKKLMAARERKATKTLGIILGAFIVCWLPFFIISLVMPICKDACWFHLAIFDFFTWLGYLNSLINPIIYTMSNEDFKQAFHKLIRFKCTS

[9] = tested on: Mus musculus; test: Anticonvulsant activity in ip dosed albino CF-1 mouse assessed as protection against maximal electroshock-induced seizures measured at 0.5 hrs; assay type: functional; details: albino CF-1, ip; in short: as §1
[10] = tested on: Mus musculus; test: Anticonvulsant activity in ip dosed albino CF-1 mouse assessed as protection against 6 Hz psychomotor seizure measured at 0.5 hrs; assay type: functional; details: albino CF-1, ip; in short: as §1
[11] = molecular target: D(2) dopamine receptor (Homo sapiens) (UniProt P14416); test: Inhibition of dopaminergic D2 receptor (unknown origin) at 10 uM relative to control
Chain of D(2) dopamine receptor (Homo sapiens) (P14416 whole entry): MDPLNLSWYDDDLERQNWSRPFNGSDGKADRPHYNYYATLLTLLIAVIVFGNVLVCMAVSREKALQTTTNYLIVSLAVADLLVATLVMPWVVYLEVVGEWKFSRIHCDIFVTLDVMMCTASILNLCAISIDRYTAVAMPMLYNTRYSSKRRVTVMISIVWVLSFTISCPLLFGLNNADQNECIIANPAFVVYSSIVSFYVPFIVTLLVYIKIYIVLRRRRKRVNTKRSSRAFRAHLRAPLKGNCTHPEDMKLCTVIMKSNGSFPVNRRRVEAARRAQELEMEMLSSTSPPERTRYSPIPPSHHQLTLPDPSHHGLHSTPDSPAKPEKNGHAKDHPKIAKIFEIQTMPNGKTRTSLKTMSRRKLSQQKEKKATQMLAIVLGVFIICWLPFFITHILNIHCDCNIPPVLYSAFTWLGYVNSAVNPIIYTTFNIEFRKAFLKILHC

[12] = Toxicity in ip dosed albino CF-1 mouse assessed as neurological impairment measured at 0.5 to 2 hrs by rotorod test; assay type: organism-based; details: in vivo; in short: as §2
[13] = tested on: Mus musculus; test: Anticonvulsant activity in ip dosed albino CF-1 mouse assessed as protection against 6 Hz psychomotor seizure measured at 0.25 to 4 hrs; assay type: functional; details: albino CF-1, ip; in short: as §1
[14] = tested on: Mus musculus; test: Anticonvulsant activity in corneally kindled mouse assessed as protection against seizure at 78 mg/kg, ip; assay type: functional, organism-based; parameters: dose 78 mg/kg
In short: (§3)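 Corneally kindled mouse seizure model with ip dosing. Protection was scored in 4 animals, and the average seizure score was recorded.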

[15] = Toxicity in ip dosed albino CF-1 mouse assessed as neurological impairment measured at 0.25 hrs by rotorod test; assay type: organism-based; details: in vivo; in short: as §2
[16] = tested on: Mus musculus; test: Anticonvulsant activity in ip dosed albino CF-1 mouse assessed as protection against subcutaneous metrazol-induced seizure measured at 0.25 hrs; assay type: functional; details: albino CF-1, 0.25 h; in short: as §1
[17] = tested on: Mus musculus; test: Anticonvulsant activity in ip dosed albino CF-1 mouse assessed as protection against 6 Hz psychomotor seizure measured at 1 hr; assay type: functional; details: albino CF-1, ip; in short: as §1
[18] = tested on: Mus musculus; test: Anticonvulsant activity in ip dosed albino CF-1 mouse assessed as protection against subcutaneous metrazol-induced seizure measured at 0.5 hrs; assay type: functional; details: albino CF-1, 0.5 h; in short: as §1
[19] = tested on: Mus musculus; test: Anticonvulsant activity in corneally kindled mouse assessed as protection against seizure at 28 mg/kg, ip; assay type: functional, organism-based; parameters: dose 28 mg/kg; in short: as §3
[20] = organism: Rattus norvegicus; test: Inhibition of Na+ channel in rat embryonic cortical neurons assessed as frequency-dependent decrease in current amplitude at 10 uM at -80 mV holding potential by whole-cell voltage clamp assay
[21] = tested on: Mus musculus; test: Anticonvulsant activity in corneally kindled mouse assessed as protection against seizure at 20 mg/kg, ip; assay type: functional, organism-based; parameters: dose 20 mg/kg; in short: as §3
[22] = organism: Rattus norvegicus; test: Induction of Na+ channel slow inactivation in rat embryonic cortical neurons at 10 uM by whole-cell voltage clamp assay
[23] = organism: Rattus norvegicus; test: Induction of voltage-dependent Na+ channel fast inactivation in rat embryonic cortical neurons at 10 uM by whole-cell voltage clamp assay (reference value: - 51.1 +/- 1.4 mV)
[24] = Toxicity in ip dosed albino Sprague-Dawley rat assessed as behavioral changes measured at 0.5 hrs; assay type: organism-based; details: in vivo
In short: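 Male albino Sprague-Dawley rats given compound intraperitoneally or orally (NINDS ASP); neurological impairment judged from behavioral toxicity effects. Preset screening doses (e.g., 30 mg/kg); for adequately active compounds, TD50 (mg/kg, 95% confidence intervals) derived from dose–effect data at time of peak effect.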

With `Cl.NCc1ccc(OCc2ccc(Cl)cc2)cc1` the inhibition [1] was -6.6%, the ED50 [2] was > 30 mg/kg and the inhibition [3] was 2.7%. The TD50 [4] was > 100 mg/kg, the ED50 [5] was < 100 mg/kg and the inhibition [6] was 23.1%. The ED50 [7] was < 100 mg/kg and the inhibition [8] was -6.7%.

With `Cl.NCc1ccc(OCc2ccccc2F)cc1` the ED50 [2] was > 30 mg/kg, the ED50 [9] was 30 mg/kg and the inhibition [3] was -6.6%. For the same compound, the ED50 [10] was 30 mg/kg, the inhibition [11] was 7.4% and the TD50 [12] was 100 mg/kg. The inhibition [8] was -7.7%.

For `Cl.NCc1ccc(OCc2ccccc2)cc1`, the ED50 [2] was > 30 mg/kg, the ED50 [10] was 30 mg/kg and the inhibition [11] was 12.4%. The TD50 [12] was 100 mg/kg.

For `Cl.NCc1ccc(OCc2cccc(F)c2)cc1`, the inhibition [1] was -9.1%, the ED50 [2] was > 30 mg/kg and the TD50 [4] was > 100 mg/kg. The inhibition [11] was 3.2% and the ED50 [13] was > 50 mg/kg.

For `Cl.NCc1ccc(OCc2ccc(OC(F)(F)F)cc2)cc1`, the ED50 [9] was < 100 mg/kg, the inhibition [3] was -6.9% and the TD50 [4] was > 100 mg/kg. The inhibition [11] was 5.3% and the ED50 [7] was 30 mg/kg.

With `Cl.NCc1ccc(OCc2cccc(Cl)c2)cc1` the inhibition [1] was -1.9%, the Activity [14] was “Active” and the TD50 at 0.25 h [15] was 160 mg/kg. The ED50 [5] was 54 mg/kg, the ED50 [16] was > 180 mg/kg and the inhibition [6] was 13.7%. It also gave an ED50 [7] of 78 mg/kg.

For `Cl.NCc1ccc(OCc2cccc(OC(F)(F)F)c2)cc1`, the ED50 [9] was 28 mg/kg, the ED50 [17] was 50 mg/kg and the TD50 at 0.25 h [15] was 92 mg/kg. For the same compound, the ED50 [18] was > 170 mg/kg and the Activity [19] was “Active”.

For `Cl.NCc1ccc(OCc2ccccc2OC(F)(F)F)cc1`, the inhibition [1] was 6.5%, the inhibition [20] was “inactive” and the inhibition [3] was -5.2%. For the same compound, the TD50 at 0.25 h [15] was 64 mg/kg, the Activity [21] was “Active” and the ED50 [5] was 20 mg/kg. The inhibition [11] was 12.7%, the ED50 [16] was > 80 mg/kg and the Activity [22] was “Active”. For the same compound, the inhibition [6] was 10.4%, the V1/2 [23] was -66.4 mV and the TD50 at 0.5 h [24] was 81 mg/kg. For the same compound, the ED50 [13] was < 100 mg/kg and the inhibition [8] was -8.8%.

In the case of `Cl.NCc1ccc(OCc2ccc(F)cc2)cc1`, the inhibition [1] is reported as 0.2%, the TD50 [4] is reported as > 100 mg/kg and the ED50 [5] is reported as < 100 mg/kg. The inhibition [6] was -4.2%, the ED50 [13] was > 100 mg/kg and the inhibition [8] was -2.5%.
